From ChEMBL document CHEMBL1156453, “Cellular characterization of a novel focal adhesion kinase inhibitor” (J Biol Chem, 2007)

Tests used:
[1] = Inhibition of 10% serum-stimulated cell migration of rat REF52 cells at 1.0 uM pretreated for 30 mins measured after 6 hrs by transwell assay relative to control; assay type: functional
How it was run: (§1)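 Modified Boyden transwell, 8-μm pores. REF52 cells (1 × 10⁵) pretreated 30 min with inhibitor, which stayed in both chambers. Attractant was 10% FBS in the lower chamber, or membrane underside coated with 1.5 μg/ml fibronectin overnight at 4 °C under serum-free DMEM. Migration 6 h at 37 °C. Underside cells fixed, crystal-violet stained and counted in four fields. Triplicates normalized to untreated control; ANOVA then t-tests.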

[2] = Inhibition of fibronectin-stimulated cell migration of rat REF52 cells at 1.0 uM pretreated for 30 mins measured after 6 hrs by transwell assay relative to control; assay type: functional; how it was run: as §1
[3] = Inhibition of 10% serum-stimulated cell migration of rat REF52 cells at 10 uM pretreated for 30 mins measured after 6 hrs by transwell assay relative to control; assay type: functional; how it was run: as §1
[4] = Inhibition of fibronectin-stimulated cell migration of rat REF52 cells at 10 uM pretreated for 30 mins measured after 6 hrs by transwell assay relative to control; assay type: functional; how it was run: as §1
[5] = Inhibition of cell migration of rat REF52 cells assessed as reduction in rate of movement of cell into wound at 1 uM by wound healing assay in presence of 10% serum; assay type: functional; set-up: scale not given: the % may be the effect or the level left
How it was run: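 Confluent REF52 monolayers wounded with a pipette tip, with inhibitor added at wounding. Starting 1 h later, cells filmed for 9 h at 37 °C by DIC time-lapse microscopy. Nuclei of single cells tracked, and speed taken as track length divided by total movie time.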

NIH3T3 = assay: Inhibition of focal adhesion turnover in wounded mouse NIH3T3 cells expressing GFP-paxillin assessed as average adhesion life-time at 1 uM by TIRF microscopy; assay type: functional
[6] = target: Protein-tyrosine kinase 2-beta (Homo sapiens, UniProt Q14289); assay: Inhibition of Pyk2
How it was run: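 Recombinant Pyk2 was run in parallel with the FAK kinase assay. That assay measures phosphorylation of a poly(Glu/Tyr) (4:1) substrate in an ELISA read with anti-phosphotyrosine (PY20) and an HRP secondary. Compounds were serially diluted at ½-log steps from a 1 μm top concentration, each concentration was run in triplicate, and IC50 was fitted by the Hill slope model.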

[7] = target: Tyrosine-protein kinase ABL1 (Homo sapiens) (UniProt P00519); assay: Inhibition of human Abl at 1 uM
[8] = Inhibition of ACK at 1 uM
How it was run: (§2)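 Recombinant kinases were screened in a commercial profiling panel with the compound at a single concentration of 1 μM. The read-out is percent inhibition of each enzyme's kinase activity.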

[9] = target: RAC-alpha serine/threonine-protein kinase (Homo sapiens) (UniProt P31749); assay: Inhibition of AKT at 1 uM
Sequence of RAC-alpha serine/threonine-protein kinase (Homo sapiens) (P31749 whole entry): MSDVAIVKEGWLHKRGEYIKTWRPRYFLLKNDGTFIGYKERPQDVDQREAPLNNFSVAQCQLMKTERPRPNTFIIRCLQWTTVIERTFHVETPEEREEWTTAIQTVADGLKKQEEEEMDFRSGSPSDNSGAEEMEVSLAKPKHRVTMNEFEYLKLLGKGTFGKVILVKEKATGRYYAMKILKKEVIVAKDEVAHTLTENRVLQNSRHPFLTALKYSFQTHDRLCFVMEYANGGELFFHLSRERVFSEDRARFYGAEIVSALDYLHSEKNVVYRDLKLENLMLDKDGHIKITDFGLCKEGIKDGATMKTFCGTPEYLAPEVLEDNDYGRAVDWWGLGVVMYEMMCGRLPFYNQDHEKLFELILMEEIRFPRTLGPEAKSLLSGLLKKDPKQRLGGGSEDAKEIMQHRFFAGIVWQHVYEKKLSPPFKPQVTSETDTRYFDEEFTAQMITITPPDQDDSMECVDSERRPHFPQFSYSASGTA

[10] = target: Protein DBF4 homolog A (Homo sapiens) (UniProt Q9UBU7); assay: Inhibition of ASK at 1 uM
[11] = target: Tyrosine-protein kinase BTK (Homo sapiens) (UniProt Q06187); assay: Inhibition of BTK at 1 uM
[12] = target: RAF proto-oncogene serine/threonine-protein kinase (Homo sapiens) (UniProt P04049); assay: Inhibition of human c-RAF at 1 uM
[13] = target: Calcium/calmodulin-dependent protein kinase type IV (Homo sapiens) (UniProt Q16566); assay: Inhibition of human CaMK4 at 1 uM
[14] = target: Cyclin-dependent kinase 1/cyclin B1 (Homo sapiens) (UniProt P06493+P14635); assay: Inhibition of human CDK1/cyclinB at 1 uM; assay type: protein-complex assay; how it was run: as §2
[15] = target: Cyclin-dependent kinase 2 (Homo sapiens) (UniProt P24941); assay: Inhibition of human CDK2/cyclinA at 1 uM
[16] = target: Cyclin-dependent kinase 2 (Homo sapiens) (UniProt P24941); assay: Inhibition of human CDK2/cyclinE at 1 uM
[17] = target: Cyclin-dependent kinase 3 (Homo sapiens) (UniProt Q00526); assay: Inhibition of human CDK3/cyclinE at 1 uM
Sequence of Cyclin-dependent kinase 3 (Homo sapiens) (Q00526 whole entry, looked up): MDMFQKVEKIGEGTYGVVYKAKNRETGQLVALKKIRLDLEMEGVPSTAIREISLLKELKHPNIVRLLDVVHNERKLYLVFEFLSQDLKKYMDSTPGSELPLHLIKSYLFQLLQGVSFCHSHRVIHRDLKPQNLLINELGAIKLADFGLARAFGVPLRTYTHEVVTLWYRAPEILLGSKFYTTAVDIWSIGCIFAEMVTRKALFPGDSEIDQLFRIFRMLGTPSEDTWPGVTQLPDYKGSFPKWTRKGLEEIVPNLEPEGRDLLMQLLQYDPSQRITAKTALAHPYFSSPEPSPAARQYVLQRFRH

Homo sapiens = species: Homo sapiens; assay: Inhibition of human CDK5/p35 at 1 uM; how it was run: as §2
[18] = target: CDK6/cyclin D3 (Homo sapiens) (UniProt P30281+Q00534); assay: Inhibition of human CDK6/cyclinD3 at 1 uM; assay type: protein-complex assay
[19] = target: Cyclin-dependent kinase 7 (Homo sapiens, UniProt P50613); assay: Inhibition of human CDK7/cyclinH/MAT1 at 1 uM; how it was run: as §2
Sequence of Cyclin-dependent kinase 7 (P50613 whole entry): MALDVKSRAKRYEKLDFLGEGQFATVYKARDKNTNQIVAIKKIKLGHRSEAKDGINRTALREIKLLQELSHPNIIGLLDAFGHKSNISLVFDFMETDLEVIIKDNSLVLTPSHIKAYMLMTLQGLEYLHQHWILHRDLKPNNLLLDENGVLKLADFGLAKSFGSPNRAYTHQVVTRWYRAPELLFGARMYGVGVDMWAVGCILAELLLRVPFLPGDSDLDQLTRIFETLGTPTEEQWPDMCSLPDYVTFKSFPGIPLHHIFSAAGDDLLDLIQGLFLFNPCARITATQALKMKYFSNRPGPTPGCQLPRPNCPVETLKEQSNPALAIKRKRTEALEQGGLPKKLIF

[20] = target: Serine/threonine-protein kinase Chk1 (Homo sapiens) (UniProt O14757); assay: Inhibition of CHK1 at 1 uM; how it was run: as §2
Sequence of Serine/threonine-protein kinase Chk1 (Homo sapiens) (O14757 whole entry): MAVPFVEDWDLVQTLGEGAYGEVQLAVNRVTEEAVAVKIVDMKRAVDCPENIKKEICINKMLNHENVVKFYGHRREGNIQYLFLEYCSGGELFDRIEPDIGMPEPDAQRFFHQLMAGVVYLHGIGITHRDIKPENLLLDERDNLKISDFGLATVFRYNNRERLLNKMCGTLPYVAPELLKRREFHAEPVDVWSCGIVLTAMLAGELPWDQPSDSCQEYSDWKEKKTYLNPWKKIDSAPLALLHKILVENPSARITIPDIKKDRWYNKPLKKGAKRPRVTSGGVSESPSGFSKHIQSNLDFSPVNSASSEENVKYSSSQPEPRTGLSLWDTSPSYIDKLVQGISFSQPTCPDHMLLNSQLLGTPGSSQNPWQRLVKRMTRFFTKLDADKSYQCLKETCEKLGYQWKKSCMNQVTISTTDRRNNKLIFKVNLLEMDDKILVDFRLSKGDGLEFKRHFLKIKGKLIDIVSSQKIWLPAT

[21] = target: Proto-oncogene tyrosine-protein kinase Src (Homo sapiens) (UniProt P12931); assay: Inhibition of human cSRC at 1 uM
[22] = target: Epidermal growth factor receptor (Homo sapiens) (UniProt P00533); assay: Inhibition of human EGFR at 1 uM
[23] = target: Ephrin type-A receptor 2 (Homo sapiens) (UniProt P29317); assay: Inhibition of EphA2 at 1 uM
[24] = target: Ephrin type-B receptor 2 (Homo sapiens) (UniProt P29323); assay: Inhibition of EphB2 at 1 uM
[25] = target: Glycogen synthase kinase-3 beta (Homo sapiens, UniProt P49841); assay: Inhibition of human GSK3-beta at 1 uM; how it was run: as §2
Sequence of Glycogen synthase kinase-3 beta (P49841 whole entry, looked up): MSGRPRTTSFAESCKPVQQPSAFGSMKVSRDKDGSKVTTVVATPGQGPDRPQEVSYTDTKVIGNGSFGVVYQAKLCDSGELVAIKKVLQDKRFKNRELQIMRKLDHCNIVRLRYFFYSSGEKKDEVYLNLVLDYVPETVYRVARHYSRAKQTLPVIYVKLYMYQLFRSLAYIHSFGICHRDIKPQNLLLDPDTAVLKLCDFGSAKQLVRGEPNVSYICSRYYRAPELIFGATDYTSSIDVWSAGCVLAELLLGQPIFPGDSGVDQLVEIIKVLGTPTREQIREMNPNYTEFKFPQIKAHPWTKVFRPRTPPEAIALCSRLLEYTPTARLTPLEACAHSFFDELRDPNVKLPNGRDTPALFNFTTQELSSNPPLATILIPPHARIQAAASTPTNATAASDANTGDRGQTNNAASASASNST

[26] = target: Tyrosine-protein kinase Fyn (Homo sapiens) (UniProt P06241); assay: Inhibition of Fyn at 1 uM
Sequence of Tyrosine-protein kinase Fyn (Homo sapiens) (P06241 2-537 limits assumed): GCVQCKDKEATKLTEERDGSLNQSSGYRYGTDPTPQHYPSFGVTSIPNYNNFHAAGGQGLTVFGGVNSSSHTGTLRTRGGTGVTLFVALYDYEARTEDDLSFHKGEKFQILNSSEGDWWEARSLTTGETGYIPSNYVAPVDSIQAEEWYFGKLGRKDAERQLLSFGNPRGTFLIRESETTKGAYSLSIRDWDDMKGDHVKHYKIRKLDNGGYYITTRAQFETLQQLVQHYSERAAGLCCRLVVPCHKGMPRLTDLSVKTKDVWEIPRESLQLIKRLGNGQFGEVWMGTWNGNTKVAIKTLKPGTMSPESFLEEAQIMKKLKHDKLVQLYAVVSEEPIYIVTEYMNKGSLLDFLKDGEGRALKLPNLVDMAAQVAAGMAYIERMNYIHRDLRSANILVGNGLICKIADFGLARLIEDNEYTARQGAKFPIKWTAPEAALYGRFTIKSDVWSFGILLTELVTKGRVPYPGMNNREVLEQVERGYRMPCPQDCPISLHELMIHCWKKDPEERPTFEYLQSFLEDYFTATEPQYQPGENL

[27] = target: Insulin receptor (Homo sapiens) (UniProt P06213); assay: Inhibition of IR at 1 uM
[28] = target: Insulin-like growth factor 1 receptor (Homo sapiens) (UniProt P08069); assay: Inhibition of IGF1R at 1 uM
Sequence of Insulin-like growth factor 1 receptor (Homo sapiens) (P08069 31-736 limits assumed): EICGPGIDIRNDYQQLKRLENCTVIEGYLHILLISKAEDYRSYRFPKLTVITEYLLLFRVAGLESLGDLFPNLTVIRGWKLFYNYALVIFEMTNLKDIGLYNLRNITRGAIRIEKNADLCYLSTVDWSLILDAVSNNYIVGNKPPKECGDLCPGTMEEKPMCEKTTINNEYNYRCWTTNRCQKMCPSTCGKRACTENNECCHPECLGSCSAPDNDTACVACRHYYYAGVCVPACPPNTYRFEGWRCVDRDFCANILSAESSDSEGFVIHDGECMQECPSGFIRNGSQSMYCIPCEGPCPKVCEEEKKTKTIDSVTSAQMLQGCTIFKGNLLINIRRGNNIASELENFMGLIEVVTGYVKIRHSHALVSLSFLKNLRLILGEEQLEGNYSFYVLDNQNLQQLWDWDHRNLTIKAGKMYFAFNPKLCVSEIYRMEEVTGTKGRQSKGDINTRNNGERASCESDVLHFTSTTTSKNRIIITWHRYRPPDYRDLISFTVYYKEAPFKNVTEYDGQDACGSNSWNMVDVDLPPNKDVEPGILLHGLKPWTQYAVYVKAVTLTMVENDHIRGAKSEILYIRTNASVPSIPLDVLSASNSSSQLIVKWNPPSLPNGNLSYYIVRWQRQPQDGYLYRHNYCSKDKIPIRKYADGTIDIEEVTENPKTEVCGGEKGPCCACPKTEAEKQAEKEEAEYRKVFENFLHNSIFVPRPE
Sequence of Insulin-like growth factor 1 receptor (Homo sapiens) (P08069 741-1367 limits assumed): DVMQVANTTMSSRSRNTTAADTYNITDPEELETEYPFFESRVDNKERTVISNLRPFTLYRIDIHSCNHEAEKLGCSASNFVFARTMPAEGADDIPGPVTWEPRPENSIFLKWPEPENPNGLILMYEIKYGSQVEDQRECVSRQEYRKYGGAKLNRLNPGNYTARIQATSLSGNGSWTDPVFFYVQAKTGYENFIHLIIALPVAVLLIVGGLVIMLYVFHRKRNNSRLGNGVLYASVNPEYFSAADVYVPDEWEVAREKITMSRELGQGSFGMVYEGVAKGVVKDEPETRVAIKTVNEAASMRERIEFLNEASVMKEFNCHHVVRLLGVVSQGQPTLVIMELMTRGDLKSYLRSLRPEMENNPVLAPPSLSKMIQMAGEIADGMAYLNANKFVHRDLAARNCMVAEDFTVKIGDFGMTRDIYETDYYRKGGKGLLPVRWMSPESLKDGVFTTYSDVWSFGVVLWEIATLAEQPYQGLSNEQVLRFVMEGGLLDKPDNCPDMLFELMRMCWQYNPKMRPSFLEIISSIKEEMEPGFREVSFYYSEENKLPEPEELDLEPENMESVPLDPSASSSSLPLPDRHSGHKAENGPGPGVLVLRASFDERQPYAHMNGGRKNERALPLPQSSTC

[29] = target: Inhibitor of nuclear factor kappa-B kinase subunit beta (Homo sapiens) (UniProt O14920); assay: Inhibition of human IKK-beta at 1 uM
[30] = target: Tyrosine-protein kinase JAK3 (Homo sapiens) (UniProt P52333); assay: Inhibition of JAK3 at 1 uM
Sequence of Tyrosine-protein kinase JAK3 (Homo sapiens) (P52333 whole entry): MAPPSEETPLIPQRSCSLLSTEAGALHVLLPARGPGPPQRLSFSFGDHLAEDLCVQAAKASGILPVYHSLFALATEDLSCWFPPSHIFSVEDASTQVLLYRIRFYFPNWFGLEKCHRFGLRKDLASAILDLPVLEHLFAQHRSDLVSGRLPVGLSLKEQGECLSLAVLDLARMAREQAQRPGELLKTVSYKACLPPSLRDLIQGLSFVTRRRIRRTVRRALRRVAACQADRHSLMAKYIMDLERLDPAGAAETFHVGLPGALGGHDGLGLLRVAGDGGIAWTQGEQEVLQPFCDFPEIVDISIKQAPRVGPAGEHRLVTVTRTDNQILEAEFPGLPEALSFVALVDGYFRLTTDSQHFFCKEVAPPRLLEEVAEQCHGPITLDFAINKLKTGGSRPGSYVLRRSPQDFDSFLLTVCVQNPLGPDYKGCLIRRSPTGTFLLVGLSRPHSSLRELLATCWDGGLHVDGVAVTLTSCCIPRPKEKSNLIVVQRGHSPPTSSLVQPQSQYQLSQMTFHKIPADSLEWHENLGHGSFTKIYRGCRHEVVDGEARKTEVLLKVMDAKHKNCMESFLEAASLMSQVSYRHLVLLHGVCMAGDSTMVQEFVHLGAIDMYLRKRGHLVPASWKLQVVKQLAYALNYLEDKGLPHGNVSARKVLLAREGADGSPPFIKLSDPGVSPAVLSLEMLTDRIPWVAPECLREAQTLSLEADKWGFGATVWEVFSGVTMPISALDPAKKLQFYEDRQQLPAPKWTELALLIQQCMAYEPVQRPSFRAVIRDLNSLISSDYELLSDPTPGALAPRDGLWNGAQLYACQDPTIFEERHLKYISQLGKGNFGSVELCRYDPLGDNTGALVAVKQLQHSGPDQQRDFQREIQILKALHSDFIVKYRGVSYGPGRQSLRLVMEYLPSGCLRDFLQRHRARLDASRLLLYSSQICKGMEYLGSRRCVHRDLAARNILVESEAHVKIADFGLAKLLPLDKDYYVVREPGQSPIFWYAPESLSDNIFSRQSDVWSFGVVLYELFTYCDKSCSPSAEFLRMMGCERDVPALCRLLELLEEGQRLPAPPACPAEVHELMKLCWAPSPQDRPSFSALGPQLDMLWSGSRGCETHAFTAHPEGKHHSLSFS

[31] = target: Protein kinase C theta type (Homo sapiens) (UniProt Q04759); assay: Inhibition of PKCtheta at 1 uM
[32] = target: Mitogen-activated protein kinase 8 (Homo sapiens) (UniProt P45983); assay: Inhibition of human JNK1alpha1 at 1 uM

In the case of `CS(=O)(=O)c1cccc(CNc2nc(Nc3ccc4c(c3)CCC(=O)N4)ncc2C(F)(F)F)c1`, the Activity [1] is reported as 1, the Activity [2] is reported as 2.2 and the Activity [3] is reported as 0.3. For the same compound, the Activity [4] was 0.5, the Activity [5] was 27% and the Time (NIH3T3) was 33.1 min. The IC50 [6] was over 1000 nM, the inhibition [7] was 8% and the inhibition [8] was 29%. The inhibition [9] was 0%, the inhibition [10] was 1% and the inhibition [11] was 11%. It also gave an inhibition [12] of 0%, an inhibition [13] of 0% and an inhibition [14] of 77%. For the same compound, the inhibition [15] was 50%, the inhibition [16] was 44% and the inhibition [17] was 44%. For the same compound, the inhibition (Homo sapiens) was 0%, the inhibition [18] was 15% and the inhibition [19] was 86%. It also gave an inhibition [20] of 13%, an inhibition [21] of 1% and an inhibition [22] of 0%. It also gave an inhibition [23] of 15%, an inhibition [24] of 11% and an inhibition [25] of 64%. It also gave an inhibition [26] of 28%, an inhibition [27] of 27% and an inhibition [28] of 21%. It also gave an inhibition [29] of 56%, an inhibition [30] of 27% and an inhibition [31] of 36%. The inhibition [32] was 4%.
